Results as given in ChEMBL document CHEMBL2396655, “Design, synthesis, and biological evaluation of (E)-N-aryl-2-arylethenesulfonamide analogues as potent and orally bioavailable microtubule-targeted anticancer agents” (J Med Chem, 2013).
Active and inactive are the calls of the source. No cut-off for these calls is given here.

Experiments:
DU-145 [1] = test: Mitotoic arrest in human DU145 cells assessed as presence of micronucleated cells at 25 nM after 24 hrs by FITC and propidium iodide staining-based confocal laser microscopic analysis; type: functional, cell-based
Method in brief: (§1)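 DU145 cells grown on glass coverslips, exposed to 0.025 μM for 24 h, fixed in 4% paraformaldehyde, permeabilized in PBS with 10% FBS/0.1% Triton X-100, stained with FITC-conjugated anti-α-tubulin (DM1A, 1 h, 37 °C) and propidium iodide (1 μg/mL, 5 min), then imaged by confocal microscopy (60× objective, XYZ-sectioning); DMSO-treated cells as vehicle.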

DU-145 [2] = test: Mitotoic arrest in human DU145 cells assessed as complete loss of coordination in mitotic spindle assembly at 25 nM after 24 hrs by FITC and propidium iodide staining-based confocal laser microscopic analysis; type: functional, cell-based; method in brief: as §1
Mus musculus = test: Toxicity in NCR-nu/nu mouse assessed as reduction in body weight at 20 mg/kg, ip treated 3 times a week for 2 weeks measured on alternate days for 14 days; type: organism-based; parameters: dose 20 mg/kg, route intraperitoneal; conditions: in vivo, 336 h
Method in brief: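 Female athymic NCr-nu/nu mice bearing subcutaneous BT20 hind-leg tumors (~100–150 mm³) were given 20 mg/kg IP in DMSO (0.1 mL), 3 times a week for 2 weeks (N=8; vehicle N=7).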

Tubulin (Homo sapiens) = Tubulin (Homo sapiens) (UniProt P68371+Q9H4B7+P0DPH7+P68366+Q13509+Q71U36+P04350+Q3ZCM7+P07437+P68363+Q9BQE3+Q6PEY2+Q13885+Q9BVA1+Q9BUF5); test: Inhibition of tubulin polymerization in human DU145 cells at 10 to 50 nM pretreated with paclitaxel for 24 hrs followed by compound treatment for 4 hrs by Western blotting analysis; type: cell-based; conditions: DU-145
Method in brief: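 DU145 cells were plated at 1.0×10⁴/well and treated for 24 h. Alternatively, cells were pretreated with paclitaxel for 24 h, then exposed to compound for 4 h. Cells were lysed in hypotonic buffer (1 mM MgCl₂, 2 mM EGTA, Tris pH 6.6, 0.5% NP40, protease inhibitors) and spun 10 min at 14,000 rpm. Pellet (polymerized) and supernatant (soluble) fractions were blotted for α-tubulin.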

Liver = test: Metabolic stability in rat liver S9 fraction assessed as compound remaining at 10 uM after 1 hr by LC-MS/MS analysis; type: ADME, subcellular; conditions: s9, 1 h
Method in brief: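 Compound at 10 μM was incubated with rat, dog or human liver S9 fraction (1 mg/mL) for 0, 30 and 60 min. Parent remaining at 1 h was quantified by LC-MS/MS.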

MDCK = test: Efflux ratio of permeability from basolateral to apical over apical to basolateral side in MDCK cells expressing MDR-1; conditions: dog

COc1cc(OC)c(/C=C/S(=O)(=O)Nc2ccc(OC)c(N)c2)c(OC)c1
Activity (DU-145 [1]): Active | Activity (DU-145 [2]): Active | Activity (Mus musculus): Non-toxic | inhibition (Tubulin (Homo sapiens)): Active | Stability (Liver): 33% | Ratio (MDCK): 7.9
